In ChEMBL document CHEMBL5038571, “Design and Synthesis of EZH2-Based PROTACs to Degrade the PRC2 Complex for Targeting the Noncatalytic Activity of EZH2” (J Med Chem, 2021) one finds Activity data, which are given here for one molecule.

The source made the active and inactive calls. The calls are words filed in the database; no cut-off is given here.

The target of assay [1] is T1, Protein cereblon/Histone-lysine N-methyltransferase EZH2 (Homo sapiens) (UniProt Q15910+Q96SW2). As to the kind of experiment: PROTAC activity at CRBN E3 ligase/EZH2 in PRC2 complex in human A2780 cells assessed as reduction in H3K27me3 level at 1 uM incubated for 48 hrs by Western blot analysis. Type of assay: cell-based. The method in brief: (§1)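 Cancer cell lines exposed to 1 μM compound for 48 h. Lysates immunoblotted (SDS-PAGE, nitrocellulose, 5% milk block, primary antibody overnight at 4 °C) for EZH2, SUZ12, EED, RbAp48 and H3K27me3. Bands quantified by densitometry and normalized to GAPDH.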
T1 sequence (Q15910 whole entry, looked up): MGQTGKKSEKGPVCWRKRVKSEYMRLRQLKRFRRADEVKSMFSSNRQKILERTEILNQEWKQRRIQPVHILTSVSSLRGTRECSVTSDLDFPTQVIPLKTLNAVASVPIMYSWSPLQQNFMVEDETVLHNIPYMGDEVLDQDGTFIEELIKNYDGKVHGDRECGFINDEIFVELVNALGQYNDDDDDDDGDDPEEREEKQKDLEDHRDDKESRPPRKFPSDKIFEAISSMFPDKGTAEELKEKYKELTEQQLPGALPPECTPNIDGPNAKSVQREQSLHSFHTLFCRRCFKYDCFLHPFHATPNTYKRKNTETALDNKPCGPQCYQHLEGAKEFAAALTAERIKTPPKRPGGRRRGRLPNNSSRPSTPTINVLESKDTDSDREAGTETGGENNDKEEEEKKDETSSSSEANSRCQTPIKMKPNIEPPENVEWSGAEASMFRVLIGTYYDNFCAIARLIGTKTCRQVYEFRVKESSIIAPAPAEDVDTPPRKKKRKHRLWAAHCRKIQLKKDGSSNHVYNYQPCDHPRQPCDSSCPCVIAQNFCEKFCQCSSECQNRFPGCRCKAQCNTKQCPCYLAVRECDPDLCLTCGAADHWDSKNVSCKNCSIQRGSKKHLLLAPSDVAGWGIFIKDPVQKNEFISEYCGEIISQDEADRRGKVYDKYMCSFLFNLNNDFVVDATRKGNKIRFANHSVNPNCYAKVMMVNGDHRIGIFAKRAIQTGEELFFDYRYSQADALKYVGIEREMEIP
T1 sequence (Q96SW2 whole entry, looked up): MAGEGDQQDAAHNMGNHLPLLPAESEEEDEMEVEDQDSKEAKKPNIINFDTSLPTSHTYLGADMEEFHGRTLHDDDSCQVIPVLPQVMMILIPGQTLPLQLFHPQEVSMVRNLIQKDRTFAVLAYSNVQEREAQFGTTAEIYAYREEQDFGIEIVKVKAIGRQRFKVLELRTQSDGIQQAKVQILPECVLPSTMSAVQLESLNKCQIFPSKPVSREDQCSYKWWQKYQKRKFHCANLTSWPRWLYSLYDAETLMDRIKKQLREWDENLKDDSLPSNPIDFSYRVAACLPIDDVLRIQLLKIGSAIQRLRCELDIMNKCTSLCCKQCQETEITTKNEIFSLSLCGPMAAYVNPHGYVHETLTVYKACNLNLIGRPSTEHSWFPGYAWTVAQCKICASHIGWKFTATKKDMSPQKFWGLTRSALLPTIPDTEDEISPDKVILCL
For orientation: A western blot detects proteins with antibodies after separation by electrophoresis.

Assay [2] concerns the target T1, Protein cereblon/Histone-lysine N-methyltransferase EZH2 (Homo sapiens). As to the kind of experiment: PROTAC activity at CRBN E3 ligase/EZH2 in PRC2 complex in human A2780 cells assessed as induction of RbAp48 degradation by measuring reduction in RbAp48 protein level at 1 uM incubated for 48 hrs by Western blot analysis. Type of assay: cell-based. The procedure, abridged:
as §1

A further assay has as its system WSUDLCL2. As to the kind of experiment: Upregulation of CDKN2A mRNA expression in human WSUDLCL2 cells at 1 uM incubated for 48 hrs by qRT-PCR analysis. Type of assay: functional, cell-based. The procedure, abridged:
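WSU-DLCL-2 or Pfeiffer cells treated 48 h. Trizol RNA extraction, reverse transcription, SYBR qPCR (95 °C 30 s; 40 cycles of 95 °C 6 s, 60 °C 20 s). mRNA normalized to DMSO-treated cells; mean ± SD of three independent experiments, t-test.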
For orientation: In qPCR the cycle at which signal appears reflects the starting amount.

Another assay has as its system NCI-H1299. Put plainly: Downregulation of CEP76 mRNA expression in human NCI-H1299 cells at 10 uM incubated for 48 hrs by qRT-PCR analysis. Type of assay: functional, cell-based. The procedure, abridged: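 Cells treated 48 h. Total RNA extracted with Trizol, reverse-transcribed, and SYBR RT-qPCR run: 95 °C 30 s, then 40 cycles of 95 °C 6 s and 60 °C 20 s. mRNA normalized to the DMSO-treated group. Mean SD of three independent experiments, t-test versus DMSO.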

With `CCN(c1cc(-c2ccc(CN3CCN(CCCCCCCOc4cccc5c4C(=O)N(C4CCC(=O)NC4=O)C5=O)CC3)cc2)cc(C(=O)NCc2c(C)cc(C)[nH]c2=O)c1C)C1CCOCC1` (centres undefined), the outcome (in assay [1]; in assay [2]; in the assay with NCI-H1299) was Active. Further, in the assay with WSUDLCL2, the outcome was inactive.
